Measurements of several laboratories.
Each line is one published result; the experiments were not run side by side.

CCNc1nc2c(c(N3CC(=O)Nc4cc(OC)ccc43)n1)CCC2 — AUC(0-inf) (female C57BL/6 mouse, plasma; intravenous, 4 mg/kg, single dose): 620 ng·h/mL
Cc1cc(Nc2ccc(S(F)(F)(F)(F)F)cc2)n2ccnc2n1 — AUC(0-inf) (male Swiss mouse, plasma; oral, 100 mg/kg, single dose): 154 µM·h
CCc1cc(OC)c2nccc(N3CCc4c(cc(Cn5ccnc5)cc4-c4cn(C)nc4C(F)(F)F)C3=O)c2c1 — AUC(0-inf) (male CD-1 mouse, plasma; oral, 150 mg/kg): 225000 ng·h/mL
COc1nc(-c2cc(C)c(N[C@@H](C)c3cc(F)cc(F)c3)nn2)ccc1-n1cnc(C)c1 — AUC(0-inf) (male CD-1 mouse, plasma; intravenous, 1 mg/kg, single dose): 2070 ng·h/mL
CCc1cc(C(=O)NC)c2nccc(N3CCc4c(cc(Cn5ccnc5)cc4-c4cn(C)nc4C(F)(F)F)C3=O)c2c1 — AUC(0-inf) (male CD-1 mouse, plasma; intravenous, 3 mg/kg): 4180 ng·h/mL
CN1CCN(C(=O)CN[C@@H]2C[C@H]2c2ccc(OCc3ccccc3)cc2)CC1 — AUC(0-inf) (mouse, plasma; intraperitoneal, 10 mg/kg): 1720 ng·h/mL
COc1ccc2nccc(N3CCc4c(cc(Cn5ccnc5)cc4-c4cn(C)nc4C(F)(F)F)C3=O)c2c1 — AUC(0-inf) (male CD-1 mouse, plasma; oral, 10 mg/kg): 2100 ng·h/mL
COc1nc(-c2cc(C)c(N[C@@H](C)c3ccc(F)cc3)nn2)ccc1-n1cnc(C)c1 — AUC(0-inf) (male CD-1 mouse, plasma; intravenous, 1 mg/kg, single dose): 4280 ng·h/mL
CC(C)(C)c1ccc(O)c(CN(Cc2cc(C(C)(C)C)ccc2O)C2CCC(NC(N)=O)CC2)c1 (stereo not shown) — AUC(0-inf) (male C57BL/6 mouse, plasma; intraperitoneal, 25 mg/kg, single dose): 16600 ng·h/mL
CNC(=O)c1cc(OC)cc2c(N3CCc4c(cc(Cn5ccnc5)cc4-c4cn(C)nc4C(F)(F)F)C3=O)ccnc12 — AUC(0-inf) (male CD-1 mouse, plasma; oral, 50 mg/kg): 145000 ng·h/mL
O=S(=O)(c1ccc(-c2ccc3nccc(Nc4ccncn4)c3c2)cc1)N1CCOCC1 — AUC(0-inf) (female BALB/c mouse, plasma; intraperitoneal, 10 mg/kg): 9520 ng·h/mL
Cc1cc(NC(=O)c2cccc3cc(-c4cccc5[nH]nc(N)c45)ccc23)ccc1F — AUC(0-inf) (male CD-1 mouse, plasma; oral, 10 mg/kg): 4940 ng·h/mL
CN1C(=O)c2ccccc2[S@+]([O-])c2ccc(C(=O)NCCc3cccs3)cc21 — AUC(0-inf) (male C57BL/6 mouse, brain; intraperitoneal, 30 mg/kg, single dose): 1430 ng·h/mL
Cc1noc(C)c1-c1ccc2nc(-c3cnn(CCO)c3)nc(N3CCOCC3c3ccccc3)c2c1 (stereo not shown) — AUC(0-inf) (CD-1 mouse, plasma; intravenous, 2 mg/kg): 1760 ng·h/mL
Cc1nc(-c2cnc(NC(C)C)n(C)c2=O)ccc1Oc1ccnc(-c2cnn(C)c2)c1 — AUC(0-inf) (female mouse, plasma; oral, 15 mg/kg, single dose): 127000 ng·h/mL
CC(C)(Nc1nc(-c2ccccn2)nc2ccccc12)c1ccccn1 — AUC(0-inf) (female BALB/c mouse, plasma; intravenous, 1 mg/kg): 1460 ng·h/mL
CNCCN(C)c1cc(C#N)cc(CCc2cc(C)cc(N)n2)c1 — AUC(0-inf) (male BALB/c mouse, plasma; intravenous, 2 mg/kg): 181 ng·h/mL
Cc1ccc2cncc(N3CCc4c(cc(Cn5ccnc5)cc4-c4cn(C)nc4C(F)(F)F)C3=O)c2c1 — AUC(0-inf) (male CD-1 mouse, plasma; oral, 10 mg/kg): 4460 ng·h/mL
CC[C@H](C)[C@@H]1NC(=O)[C@@](C)(NC(=O)[C@H](CCCNC(=N)N)NC(=O)[C@H](CC(C)C)NC(=O)[C@@H](NC(=O)[C@H](CCC(N)=O)NC(=O)[C@H](CC(C)C)NC(C)=O)[C@@H](C)O)CCCC=CCCC[C@@](C)(C(=O)N[C@@H](CC(C)C)C(=O)N[C@@H](Cc2ccc3ccccc3c2)C(N)=O)NC(=O)[C@H](CCCNC(=N)N)NC(=O)[C@H](CCC(N)=O)NC1=O — AUC(0-inf) (male BALB/c mouse, plasma; intravenous, 10 mg/kg): 233000 ng·h/mL
COc1cc2c(Nc3ccc(Cl)c(Cl)c3F)ncnc2cc1OC[C@@H]1C[C@@H]2CN(C)C[C@@H]2C1 — AUC(0-inf) (FVB mouse, brain; oral, 70 mg/kg, single dose): 158000 ng·h/mL
COc1cc(OC)c2nccc(N3CCc4c(cc(Cn5ccnc5)cc4-c4cn(C)nc4C(F)(F)F)C3=O)c2c1 — AUC(0-inf) (male CD-1 mouse, plasma; intravenous, 3 mg/kg): 805 ng·h/mL
Cc1ccc(NC(=O)c2ccc(CN3CCN(C)CC3)cc2)cc1Nc1nccc(-c2cncc(-c3oncc3C)c2)n1 — AUC(0-inf) (male C57BL/6 mouse, brain; oral, 100 mg/kg/day): 1200 ng·h/mL
